The array DNA melting data of Ke et al. (doi:10.1101/2024.01.08.574731)

Tests used:
[1] = folding enthalpy; higher = less favourable; fluorescence melt of hairpins on a sequencing array, two-state fit; conditions: sodium 0.088 M
Outline: (§1)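 In 50 mM Na-HEPES pH 8.0 containing 25 mM NaCl, hairpins from the library on a sequenced MiSeq flow cell were imaged for Cy3 fluorescence at 2.5 °C steps up to 60 °C, with Cy3 and quencher oligos annealed. After normalisation to pre-quench Cy3 and to control constructs, two-state fits with bootstrapping gave melting temperature and folding enthalpy. Four replicates were combined by inverse-variance weighting, and fitted temperatures were shifted up by 9.35 °C to match UV melts.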

[2] = melting temperature; fluorescence melt of hairpins on a sequencing array, two-state fit, raised by 9.35 °C to match UV melts; conditions: sodium 0.088 M
Outline: as §1

| Sequence | folding enthalpy [1] [kcal/mol] | Tm [2] [°C] |
| --- | --- | --- |
| GGTGTAGGAAACCACACC (((((.(....).))))) | -32.9 | 47.4 |
| GGAAGTGGAAACGCTTCC (((((.(....).))))) | -41.7 | 50.8 |
| GGTGACGAAAGTCCGACC ((((((....)))..))) | -15.3 | 39 |
| GTTAAGACGAAAGTCAAC (((..(((....)))))) | -11.8 | 30.1 |
| GTGATTGGAAACAGTCAC ((((.((....)).)))) | -36.6 | 45.4 |
| GGGCAGGGAAACCTGTCC ((.((((....)))).)) | -43.9 | 57.1 |
| GAAATGAAAATTTC (((((....))))) | -12.2 | 30.1 |
| GGGTACGAAAGTACACCC ((((((....)))..))) | -13.4 | 50.2 |
| GTTCTCGAAAGAGAAAAC ((((((....)))..))) | -14 | 32.6 |
| GTCTGCCCGAAAGGGGAC (((..(((....)))))) | -10.9 | 34.8 |
| GTTATAGAAATATAAC ((((((....)))))) | -17.1 | 33.6 |
| GATCGTTGGTACGATC ((((((....)))))) | -38.4 | 55.2 |
| GGACTCGGAAACGGGTTC (.((.((....)).)).) | -25.7 | 40.2 |
| GCGACACGAAAGTGCCGC (((.(((....))).))) | -38.8 | 64.3 |
| GTTCTAGAAATAGAAC ((((((....)))))) | -28.4 | 41.1 |
| GACCGGCGAAAGCCCGTC (((.(((....))).))) | -16.9 | 50.8 |
| GATCAACGTATTGATC ((((((....)))))) | -26.9 | 44.1 |
| GTAGCGGGAAACTGCTAC (((((.(....).))))) | -37.1 | 53.6 |
| GCTAGGGGAAACCCTAGC (((((((....))))))) | -44.2 | 65.9 |
| GCGACCTCGAAAGAGCGC (((..(((....)))))) | -31.1 | 49.1 |
| GCTGTGCGAAAGCGTAGC (((..((....))..))) | -17.6 | 49.5 |
| GCCTATTCGAAAGAAGGC (((..(((....)))))) | -20.6 | 38.2 |
| GCGAATATCGC ((((...)))) | -16.6 | 46.5 |

| Sequence | folding enthalpy [1] [kcal/mol] | Tm [2] [°C] |
| --- | --- | --- |
| GTGACTGGAAACAATCAC ((((.((....)).)))) | -20.1 | 36 |
| GAGAGGGGAAACCTTCTC ((((.((....)).)))) | -27.4 | 40.3 |
| GTAGTCCGAAAGGATTAC (((.(((....))).))) | -34.5 | 49.4 |
| GTCGCTGGAAACAGTGAC (((.(((....))).))) | -50.4 | 54.9 |
| GCTTGGTCGAAAGACAGC (((..(((....)))))) | -14.8 | 43.2 |
| GATCTTAAGAAGATC ((((((...)))))) | -25.5 | 40.5 |
| GATGGGGGAAACCCTGTC ((..(((....)))..)) | -22.5 | 33.2 |
| GCAAAGCGAAAGCTGCGC ((..(((....)))..)) | -28.5 | 64.3 |
| GCCGCGCGAAAGCTCAGC ((.(.((....)).).)) | -10.8 | 35.1 |
| GCATGCGAAAGCACGTGC ((((((....)))..))) | -19.2 | 39.8 |
| GAGTTGGGAAACTAACTC (((((.(....).))))) | -31 | 43.6 |
| CGTGCGGAAACGCCGACG ((((((....)))..))) | -15.6 | 44.5 |
| CGTTTCGGAAACGATACG (((.(((....))).))) | -33.6 | 45.6 |
| GTGAAGGGAAACTTTCAC (((((.(....).))))) | -24.8 | 40.2 |
| GGGTCCCGAAAGGGCCC (((.(((....)))))) | -29.5 | 68 |
| GCATCAGGAAACTAATGC ((((.((....)).)))) | -22.6 | 31.5 |
| GTCGTCGAAAGACGAGAC ((((((....)))..))) | -10.8 | 49.8 |
| GCCCTTGAAAAAGGGC ((((((....)))))) | -36 | 68 |
| GTCCGGGCGAAAGCCGAC (((..(((....)))))) | -11.1 | 44.3 |
| GATCCCTCGTGGGATC ((((((....)))))) | -40.2 | 62.2 |
| GATCTACTATTAGATC ((((((....)))))) | -33.1 | 38.6 |
| GGGGTTGGAAACGACCTC (.(((.(....).))).) | -20.7 | 40.3 |
| GAGTCCGAAAGGAGCTC ((((((....))).))) | -22 | 47.2 |

| Sequence | folding enthalpy [1] [kcal/mol] | Tm [2] [°C] |
| --- | --- | --- |
| GGTACCGAAAGGTAGACC ((((((....)))..))) | -13.2 | 41 |
| GCTTAAGGAAACTTAAGC (((((((....))))))) | -39.6 | 53.2 |
| GATCTTTTTAAGATC ((((((...)))))) | -32.2 | 47.1 |
| GGCATCACGAAAGTGGCC (((..(((....)))))) | -21.9 | 48.2 |
| GATCACGAAAGTGTAATC ((((((....)))..))) | -10.3 | 30.1 |
| GATCTCGTAAGAGATC ((((((....)))))) | -35.3 | 68.4 |
| GCTTCTCGAAAGAGCAGC (((.(((....))).))) | -24 | 46.8 |
| CGTGCCGGAAACGGTACG (((.(((....))).))) | -32.4 | 60.3 |
| GTTCTTGGAAACAAGAAC (((((((....))))))) | -41.7 | 55.5 |
| GCACTGCGAAAGCAATGC (((.(((....))).))) | -40.9 | 51.5 |
| GTCCGCGGAAACGCAGAC (((.(((....))).))) | -21.5 | 49.9 |
| GTTTACGAAAGTAAAAAC ((((((....)))..))) | -12 | 29.5 |
| GTTACCGGAAACGATAAC ((((.((....)).)))) | -26.6 | 36.1 |
| GCGATGCGAAAGCATAGC ((.((((....)))).)) | -31.1 | 66.7 |
| GGTATTGGAAACGATACC (((((.(....).))))) | -33.4 | 44.4 |
| GACCCCCGAAAGGGAGTC (((.(((....))).))) | -28.8 | 54 |
| GCGTTTGGAAACGAACGC (((((.(....).))))) | -61.3 | 55.7 |
| GCTTAGGAAACTAAGC ((((((....)))))) | -31.7 | 52.7 |
| GGTACAGGAAACCGTACC (((((.(....).))))) | -33 | 47.1 |
| GGGACGTCGAAAGACCCC (((..(((....)))))) | -18.4 | 41 |
| GATGATGGAAACGTCATC (((((.(....).))))) | -29.8 | 46.7 |
| CGATCGGAAACGACGTCG ((((((....)))..))) | -18.6 | 40.8 |
| CGCACGGAAACGTCGGCG ((((((....)))..))) | -24 | 46.6 |
